Laboratory results as given in ChEMBL document CHEMBL2046370, “Beta-carboline alkaloids derived from the ascidian Synoicum sp” (Bioorg Med Chem, 2012).
In brackets after ≈: the same amount, converted by molar mass.

Experiments:
Isocitrate lyase = Isocitrate lyase (Candida albicans, UniProt Q9P8Q7); test: Inhibition of Candida albicans recombinant ICL assessed as formation of glyoxylate phenylhydrazone by spectrophotometry
Outline: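 Recombinant enzyme assayed spectrophotometrically with isocitrate and phenylhydrazine present. Absorbance at 324 nm was monitored for glyoxylate phenylhydrazone formation, and IC50 was determined.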

Aspergillus fumigatus = test: Antifungal activity against Aspergillus fumigatus HIC 6094 after 48 to 72 hrs; assay type: functional
Trichophyton rubrum = test: Antifungal activity against Trichophyton rubrum IFO 9185 after 48 to 72 hrs; assay type: functional
[1] = tested on: Trichophyton mentagrophytes; test: Antifungal activity against Trichophyton mentagrophytes IFO 40996 after 48 to 72 hrs; assay type: functional
Candida albicans = test: Antifungal activity against Candida albicans ATCC 10231 after 48 to 72 hrs; assay type: functional
Staphylococcus aureus = test: Antibacterial activity against Staphylococcus aureus ATCC 6538p after 24 hrs; assay type: functional
Bacillus subtilis = test: Antibacterial activity against Bacillus subtilis ATCC 6633 after 24 hrs; assay type: functional; details: ATCC 6633, 24 h
Micrococcus luteus = test: Antibacterial activity against Micrococcus luteus IFC 12708 after 24 hrs; assay type: functional; details: IFC 12708, 24 h
Salmonella typhimurium = test: Antibacterial activity against Salmonella typhimurium ATCC 14028 after 24 hrs; assay type: functional, Salmonella enterica subsp. enterica serovar Typhimurium; details: Salmonella enterica, ATCC 14028, 24 h
Proteus vulgaris = test: Antibacterial activity against Proteus vulgaris ATCC 3851 after 24 hrs; assay type: functional; details: ATCC 3851, 24 h
Escherichia coli = test: Antibacterial activity against Escherichia coli ATCC 35270 after 24 hrs; assay type: functional; details: ATCC 35270, 24 h
A549 = test: Cytotoxicity against human A549 cells by MTT assay; assay type: functional; details: read-out: LC50 (the source's name)
Sortase A = biological target: T1, Sortase A (Staphylococcus aureus, UniProt Q9S446); test: Inhibition of Staphylococcus aureus ATCC 6538p recombinant SrtA; parameters: species or system ATCC 6538p r
T1 sequence (Q9S446 whole entry): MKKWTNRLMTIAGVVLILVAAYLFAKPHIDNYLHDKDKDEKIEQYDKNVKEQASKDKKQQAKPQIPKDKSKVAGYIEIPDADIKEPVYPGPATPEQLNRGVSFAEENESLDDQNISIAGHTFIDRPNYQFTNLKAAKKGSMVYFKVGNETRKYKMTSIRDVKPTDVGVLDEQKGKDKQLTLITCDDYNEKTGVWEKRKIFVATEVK

[2] = Inhibition of porcine cerebral cortex Na+/K+ ATPase assessed as formation of fluorescent 3-O-methylfluorescein from 3-O-methylfluorescein phosphate by fluorometry; assay type: tissue-based, Sus scrofa

Isocitrate lyase, sequence (Q9P8Q7 whole entry): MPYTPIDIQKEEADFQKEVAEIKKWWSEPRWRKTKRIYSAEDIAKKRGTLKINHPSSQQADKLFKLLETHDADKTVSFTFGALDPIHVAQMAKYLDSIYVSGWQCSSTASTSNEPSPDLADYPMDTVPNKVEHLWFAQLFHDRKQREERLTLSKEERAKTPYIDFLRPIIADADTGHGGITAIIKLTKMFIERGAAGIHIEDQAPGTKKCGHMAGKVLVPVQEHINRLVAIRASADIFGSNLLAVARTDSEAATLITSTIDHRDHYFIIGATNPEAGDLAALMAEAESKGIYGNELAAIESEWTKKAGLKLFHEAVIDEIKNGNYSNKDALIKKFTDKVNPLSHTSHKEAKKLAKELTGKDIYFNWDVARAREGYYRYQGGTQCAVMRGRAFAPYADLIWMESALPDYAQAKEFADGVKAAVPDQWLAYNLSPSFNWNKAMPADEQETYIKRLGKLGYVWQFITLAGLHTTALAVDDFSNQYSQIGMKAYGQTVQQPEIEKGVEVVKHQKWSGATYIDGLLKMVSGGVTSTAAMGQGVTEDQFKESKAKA

| Compound | IC50 (Isocitrate lyase) [µM] | MIC (Aspergillus fumigatus) [µg/mL] | MIC (Trichophyton rubrum) [µg/mL] | MIC [1] [µg/mL] | MIC (Candida albicans) [µg/mL] | MIC (Staphylococcus aureus) [µg/mL] | MIC (Bacillus subtilis) [µg/mL] | MIC (Micrococcus luteus) [µg/mL] | MIC (Salmonella typhimurium) [µg/mL] | MIC (Proteus vulgaris) [µg/mL] | MIC (Escherichia coli) [µg/mL] | CC50 (A549) [µM] | IC50 (Sortase A) [µM] | IC50 [2] [µM] |
| --- | --- | --- | --- | --- | --- | --- | --- | --- | --- | --- | --- | --- | --- | --- |
| O=C(O)CC[N+](=O)[O-] | 38.6 |  |  |  |  |  |  |  |  |  |  |  |  |  |
| C[C@@H]1[C@H](O)[C@@H](C)/C=C/C=C/C=C/C=C/C=C/C=C/C=C/[C@H](O[C@@H]2O[C@H](C)[C@@H](O)[C@H](N)[C@@H]2O)C[C@@H]2O[C@](O)(C[C@@H](O)C[C@@H](O)[C@H](O)CC[C@@H](O)C[C@@H](O)CC(=O)O[C@H]1C)C[C@H](O)[C@H]2C(=O)O [AMPHOTERICIN B] |  | 0.78 (≈ 0.844 µM) | 0.78 (≈ 0.844 µM) | 0.39 (≈ 0.422 µM) | 0.39 (≈ 0.422 µM) |  |  |  |  |  |  |  |  |  |
| CC1(C)S[C@@H]2[C@H](NC(=O)[C@H](N)c3ccccc3)C(=O)N2[C@H]1C(=O)O [AMPICILLIN] |  |  |  |  |  | 0.39 (≈ 1.12 µM) | 0.78 (≈ 2.23 µM) | 0.39 (≈ 1.12 µM) | 0.78 (≈ 2.23 µM) | 0.39 (≈ 1.12 µM) | 6.25 (≈ 17.9 µM) |  |  |  |
| COc1cccc2c1C(=O)c1c(O)c3c(c(O)c1C2=O)C[C@@](O)(C(=O)CO)C[C@@H]3O[C@H]1C[C@H](N)[C@H](O)[C@H](C)O1 [DOXORUBICIN] |  |  |  |  |  |  |  |  |  |  |  | 3.3 |  |  |
| O=C(c1ccc(O)cc1)c1nccc2c1[nH]c1ccccc12 [EUDISTOMIN Y1] | 48.2 | 50 (≈ 173 µM) | 50 (≈ 173 µM) | 100 (≈ 347 µM) | 50 (≈ 173 µM) | > 100 | > 100 | > 100 | > 100 | > 100 | > 100 | 59 | > 347 |  |
| O=C(c1ccc(O)cc1)c1nccc2c1[nH]c1ccc(Br)cc12 [EUDISTOMIN Y2] | 50.2 | > 100 | > 100 | > 100 | 6.25 (≈ 17 µM) | 50 (≈ 136 µM) | 25 (≈ 68.1 µM) | 25 (≈ 68.1 µM) | 50 (≈ 136 µM) | 25 (≈ 68.1 µM) | > 100 | 65.6 | > 272 | 209 |
| O=C(c1ccc(O)c(Br)c1)c1nccc2c1[nH]c1ccccc12 [EUDISTOMIN Y3] | > 272 | > 100 | > 100 | > 100 | > 100 | 12.5 (≈ 34 µM) | 12.5 (≈ 34 µM) | 12.5 (≈ 34 µM) | 6.25 (≈ 17 µM) | 6.25 (≈ 17 µM) | 100 (≈ 272 µM) | 253 | > 272 | 22.5 |
| O=C(c1ccc(O)c(Br)c1)c1nccc2c1[nH]c1ccc(Br)cc12 [EUDISTOMIN Y4] |  | > 100 | > 100 | > 100 | > 100 | 3.12 (≈ 7.01 µM) | 0.78 (≈ 1.75 µM) | 1.56 (≈ 3.5 µM) | 0.39 (≈ 0.874 µM) | 0.39 (≈ 0.874 µM) | 50 (≈ 112 µM) | 48.4 | 163 | 7.5 |
| O=C(c1cc(Br)c(O)c(Br)c1)c1nccc2c1[nH]c1ccccc12 [EUDISTOMIN Y5] |  | > 100 | > 100 | > 100 | > 100 | 6.25 (≈ 14 µM) | 3.12 (≈ 7.01 µM) | 3.12 (≈ 7.01 µM) | 0.78 (≈ 1.75 µM) | 1.56 (≈ 3.5 µM) | 100 (≈ 224 µM) | 85.4 | 146 | 19.8 |
| O=C(c1cc(Br)c(O)c(Br)c1)c1nccc2c1[nH]c1ccc(Br)cc12 [EUDISTOMIN Y6] |  | > 100 | > 100 | > 100 | > 100 | 1.56 (≈ 2.97 µM) | 1.56 (≈ 2.97 µM) | 1.56 (≈ 2.97 µM) | 0.39 (≈ 0.743 µM) | 0.78 (≈ 1.49 µM) | 50 (≈ 95.2 µM) | 60 | > 190 | 10.1 |
| O=C(c1cc(Br)c(O)c(Br)c1)c1nccc2c1[nH]c1cc(Br)ccc12 [EUDISTOMIN Y7] |  | > 100 | > 100 | > 100 | > 100 | 3.12 (≈ 5.95 µM) | 0.78 (≈ 1.49 µM) | 1.56 (≈ 2.97 µM) | 0.78 (≈ 1.49 µM) | 0.78 (≈ 1.49 µM) | 50 (≈ 95.2 µM) | 59 | > 190 | 11.3 |
| Oc1ccc(C(O)c2nccc3c2[nH]c2ccccc23)cc1 (stereo not given) [EUDISTOMIN Y8] | 68.9 | > 100 | > 100 | > 100 | > 100 | 100 (≈ 344 µM) | 100 (≈ 344 µM) | 100 (≈ 344 µM) | > 100 | > 100 | > 100 | > 344 | > 344 | > 344 |
| Oc1ccc(C(O)c2nccc3c2[nH]c2ccc(Br)cc23)cc1Br (stereo not given) [EUDISTOMIN Y9] |  | > 100 | > 100 | > 100 | > 100 | 6.25 (≈ 13.9 µM) | > 100 | > 100 | > 100 | > 100 | > 100 | 17.9 | > 223 | 33.3 |
| Oc1c(Br)cc(C(O)c2nccc3c2[nH]c2ccccc23)cc1Br (stereo not given) [EUDISTOMIN Y10] |  | > 100 | > 100 | > 100 | > 100 | 25 (≈ 55.8 µM) | 25 (≈ 55.8 µM) | 12.5 (≈ 27.9 µM) | 12.5 (≈ 27.9 µM) | 12.5 (≈ 27.9 µM) | > 100 | > 223 | > 223 | 122 |
| Oc1c(Br)cc(C(O)c2nccc3c2[nH]c2ccc(Br)cc23)cc1Br (stereo not given) [EUDISTOMIN Y11] |  | > 100 | > 100 | > 100 | > 100 | 6.25 (≈ 11.9 µM) | 3.12 (≈ 5.93 µM) | 3.12 (≈ 5.93 µM) | 3.12 (≈ 5.93 µM) | 3.12 (≈ 5.93 µM) | 100 (≈ 190 µM) | > 190 | > 190 | 32.8 |
| Cc1ccc(S(=O)(=O)Oc2ccc(C(O)c3nccc4c3[nH]c3ccc(Br)cc34)cc2Br)cc1 (stereo not given) [EUDISTOMIN Y12] | > 166 | > 100 | > 100 | > 100 | > 100 | > 100 | > 100 | > 100 | > 100 | > 100 | > 100 | 63.3 | > 166 |  |
| OC(c1ccccc1)c1nccc2c1[nH]c1ccc(Br)cc12 (stereo not given) [EUDISTOMIN Y13] | > 283 | > 100 | > 100 | > 100 | > 100 | > 100 | 100 (≈ 283 µM) | 100 (≈ 283 µM) | > 100 | > 100 | > 100 | 49 | > 283 |  |
| C[C@@H]1O[C@@H](O[C@H]2C[C@@H](O)[C@]3(CO)[C@H]4[C@H](O)C[C@]5(C)[C@@H](C6=CC(=O)OC6)CC[C@]5(O)[C@@H]4CC[C@]3(O)C2)[C@H](O)[C@H](O)[C@H]1O [OUABAIN] |  |  |  |  |  |  |  |  |  |  |  |  |  | 6.3 |
